Laboratory results as given in PubChem BioAssay AID688 (PCMD, 2007).
Out of some 27,000 compounds screened, about 250 (0.93%) were called active.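 How the source made its calls: active means mutant luminescence inhibited past about 50% while wild type luminescence and mutant growth stay under set limits (limit read from the data); inconclusive means mutant versus wild type luminescence inhibition gap past a set limit; inactive means the rest.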 Only a selection was taken, and actives are over-represented in it overall.

Assay: mutant yeast GCN4 reporter luminescence inhibitors – S. cerevisiae, eIF2B-epsilon R284H, Beta-Glo luminescence, primary screen (AID 688)
Details: GCN4-lacZ luminescence; growth inhibition: measured here: mutant yeast growth, toxicity, concentration not given here; inhibition: stronger effect = higher value, screened at 25 µM (by protocol)
Summary of the method: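 System: Yeast eIF2B-epsilon R284H mutant carrying GCN4–beta-galactosidase fusion | Read-out basis: Percent inhibition, luminescence and growth | Compound: 25 µM single dose | Times: 16 h at 30 °C exposure | Measured by: Luminescence and A595 | Buffer or medium: YPD medium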
With O=C(CSc1nnc(-c2cnccn2)n1Cc1ccco1)c1ccc(Cl)c(Cl)c1 the growth inhibition was -22.6% and the inhibition was 4.49% (inactive). For CCCCOc1ccc(NC(=O)CSCC(=O)OCC)cc1, the inhibition was 25% (inactive). In the case of CCCc1nc2c3cnn(-c4cccc(Cl)c4)c3ncn2n1, the inhibition is reported as 17.9% (inactive). In the case of COc1ccc(-c2nnc(SCC(=O)c3ccc4c(c3)OCCO4)o2)cc1, the growth inhibition is reported as -27.1% and the inhibition is reported as 9.99% (inactive). In the case of COc1ccc(C2=NO[C@@H]3C(=O)N(Cc4ccccc4)C(=O)[C@H]23)cc1OC, the growth inhibition is reported as 14.3% and the inhibition is reported as 7.78% (inactive). In the case of COCCNC(=O)COc1ccccc1C, the growth inhibition is reported as 6.67% and the inhibition is reported as 9.39% (inactive). For O=C(NCc1ccccn1)c1cc(-c2ccccc2Cl)on1, the growth inhibition was 9.09% and the inhibition was 8.32% (inactive). With Cc1ccnc(NC(=O)c2ccc(NC(=O)c3ccco3)cc2)c1 the growth inhibition was -8.33% and the inhibition was 8.24% (inactive). In the case of Cc1ccc(C(=O)N/N=C/c2sc(=O)n(Cc3cccc(C(=O)O)c3)c2Cl)cc1, the growth inhibition is reported as -9.52% and the inhibition is reported as 18.2% (inactive). With COc1ccc(CNC(=O)CCn2cccc2)cc1 the growth inhibition was 33.3% and the inhibition was 18.8% (inactive). For Cc1ccc(S(=O)(=O)c2nc(NCCCn3ccnc3)sc2Cl)cc1, the growth inhibition was 15.9% and the inhibition was 26% (inactive). In the case of CC(C)(C)c1ccc(C(=O)NCC(=O)OCN2C(=O)c3ccccc3C2=O)cc1, the growth inhibition is reported as -3.45% and the inhibition is reported as 13.3% (inactive). In the case of CCOC(=O)CSc1nnc(CNC(=O)Cc2ccccc2)n1-c1ccccc1OC, the growth inhibition is reported as -1.72% and the inhibition is reported as 36.1% (inactive). With CCOC(=O)c1c(N)sc(C(C)=O)c1C the growth inhibition was 19.1% and the inhibition was 2.16% (inactive). In the case of Cc1noc(NS(=O)(=O)c2ccc(NC(=O)C34CCC(CC3)C4)cc2)c1C, the growth inhibition is reported as 2.7% and the inhibition is reported as -23.3% (inactive). For CCNC(=O)CN(c1ccc(C)cc1)S(=O)(=O)c1ccc(SC)cc1, the growth inhibition was 13.8% and the inhibition was -15% (inactive). For O=C(CSc1nnnn1-c1ccccc1)NCc1ccco1, the inhibition was -70.2% (inactive). In the case of Cc1ccc(NC(=O)N2CCC(c3nc4c(nnn4Cc4c(F)cccc4Cl)c(=O)[nH]3)CC2)cc1, the growth inhibition is reported as 6.06% and the inhibition is reported as 14.6% (inactive). For COc1ccc(Nc2nc(=O)[nH]nc2C)cc1, the growth inhibition was 20.6% and the inhibition was 25.8% (inactive). For Cc1cccc2c(=O)n3c(nc12)CCCCC3, the growth inhibition was 25.8% and the inhibition was 13.2% (inactive). With CCOC(=O)NC(C(F)(F)F)(C(F)(F)F)P(=O)(c1ccccc1)c1ccccc1 the growth inhibition was -5.56% and the inhibition was -15.8% (inactive). With COc1ccc(Cl)cc1C(=O)Nc1ccc(N(C)C(C)=O)cc1 the growth inhibition was 27.8% and the inhibition was 21.8% (inactive). In the case of COc1ccccc1-n1nnnc1S(=O)(=O)Cc1ccc(Cl)cc1, the growth inhibition is reported as -20.6% and the inhibition is reported as 24.8% (inactive). For CCOn1c(SC(C)C)nc2ccccc2c1=O, the inhibition was 10.3% (inactive). With COc1ccc(CNCCCO)cc1OC the growth inhibition was 8.33% and the inhibition was -1.06% (inactive). For Cc1sc2nc(SCC(N)=O)n(C)c(=O)c2c1C, the growth inhibition was 6.45% and the inhibition was 20.9% (inactive). In the case of CCCCCCSc1nsc(N)n1, the growth inhibition is reported as 5.56% and the inhibition is reported as 30.6% (inactive). With C=CCNC(=O)c1cc2nc(C3CC3)cc(C(F)F)n2n1 the inhibition was 12.7% (inactive). With COc1ccc(C(C#N)N2N=C(C)CC2(C)C)cc1 (stereo not drawn) the growth inhibition was 4.76% and the inhibition was -5.47% (inactive). For N=c1c2c3c(sc2ncn1CCCN1CCOCC1)CCCCC3, the growth inhibition was 3.7% and the inhibition was 23% (inactive). With Cc1cc(C)n(-c2c(F)c(F)c(COC(=O)c3ccccc3)c(F)c2F)n1 the growth inhibition was 23% and the inhibition was 20.8% (inactive). In the case of CCC(=O)N(Cc1cc2cc(OC)ccc2[nH]c1=O)c1ccccc1C, the growth inhibition is reported as 3.45% and the inhibition is reported as 5.99% (inactive). For C[C@H](NC(=O)OC(C)(C)C)c1nnc(SCC(N)=O)o1, the growth inhibition was 7.41% and the inhibition was 12.5% (inactive). For Cn1c(SCC(=O)C(C)(C)C)nnc1-c1ccccn1, the growth inhibition was 12.8% and the inhibition was 20.3% (inactive). For Cc1cc(C)n(C(=O)CCNC(=O)c2ccccc2Cl)n1, the inhibition was -0.54% (inactive). With O=C(NC(C(=O)NCCN1CCOCC1)C12CC3CC(CC(C3)C1)C2)C1CCCCC1 (stereo not drawn) the growth inhibition was 28.1% and the inhibition was 15.3% (inactive). For Cc1ccc2c(CSc3nncs3)cc(=O)oc2c1, the growth inhibition was -14.7% and the inhibition was -21.6% (inactive). With Cc1nc(NC(=O)CN(C)S(=O)(=O)c2ccc(Cl)cc2)sc1C the growth inhibition was 5% and the inhibition was -24.3% (inactive). With COC(=O)C1=C(C)NC(=O)NC1/C=C/c1ccccc1 (stereo not drawn) the growth inhibition was -4.55% and the inhibition was 22.3% (inactive). With Cc1ccc(-n2c(SCC(=O)Nc3ccc4c(c3)OCO4)nnc2-c2ccoc2C)cc1 the inhibition was -19.2% (inactive). For CCCc1nc(-c2ccccc2O)n(-c2ccccc2)n1, the growth inhibition was 25.8% and the inhibition was 52.9% (active). With N#CCSc1nc2c(c(=O)n1Cc1ccccc1)C1(CCCC1)Cc1ccccc1-2 the inhibition was 9.23% (inactive). In the case of COc1ccc(-n2c(SCC(=O)Nc3ccc4c(c3)OCO4)nnc2C(C)N2CCCCC2)cc1 (stereo not drawn), the growth inhibition is reported as -17.2% and the inhibition is reported as 32% (inactive). For C=CCn1c(SCCOc2ccc(OC)cc2)nnc1C(NC(=O)c1ccc(OC)cc1)C(C)C (stereo not drawn), the growth inhibition was -10% and the inhibition was 21.4% (inactive). In the case of Cc1ccc(N2C(=O)CC(Sc3ncn[nH]3)C2=O)cc1 (stereo not drawn), the growth inhibition is reported as 23.8% and the inhibition is reported as -7.91% (inactive). In the case of CC(=O)Nc1ccc(S(=O)(=O)N2CCN(C3CCCCCCC3)CC2)cc1, the growth inhibition is reported as 9.09% and the inhibition is reported as -9.55% (inactive). With C=CCSC1=C(C#N)C(c2cc(Br)c(O)c(OC)c2)CC(=O)N1 (stereo not drawn) the growth inhibition was -19.1% and the inhibition was 17.8% (inactive). For CC1(C)CC(=O)C=C(NCCN2CCNCC2)C1, the growth inhibition was 9.46% and the inhibition was 32.9% (inactive). In the case of Cc1ccc(S(=O)(=O)NCC(C)NS(C)(=O)=O)cc1 (stereo not drawn), the growth inhibition is reported as 1.47% and the inhibition is reported as -24.4% (inactive). In the case of CCCCNS(=O)(=O)c1ccc(S(=O)(=O)n2cnc3ccccc32)cc1, the growth inhibition is reported as -31.6% and the inhibition is reported as -22.7% (inactive). For CCn1nccc1C(=O)Nc1ccc(Cl)c(Cl)c1, the growth inhibition was -8.33% and the inhibition was 37.2% (inactive). With COc1ccc(NC(=O)Nc2ccc3nc(C)c(C)nc3c2)cc1 the growth inhibition was -13.5% and the inhibition was -3.08% (inactive). In the case of OCCN1CCOCCOCCN(CCO)CCN(CCO)CC1, the growth inhibition is reported as -9.52% and the inhibition is reported as 13.5% (inactive). For CCCCCCc1cc2cc(-c3nnc(-c4cccc(OC)c4)o3)c(=O)oc2cc1O, the inhibition was -37.6% (inactive). With C=CCNC(=O)CCCC(=O)NCC=C the growth inhibition was -4.76% and the inhibition was -58.7% (inactive). For O=C(NCc1ccc(Cl)c(Cl)c1)c1cccnc1, the growth inhibition was -25% and the inhibition was 24.4% (inactive). With CC(C)COC(=O)c1ccc(NC(=O)C2C3C=CC(C3)C2C(=O)O)cc1 (stereo not drawn) the growth inhibition was 20.7% and the inhibition was 15.8% (inactive). For CCSC1(SCC)N=C(N)C2(C#N)C(c3ccccc3)NC(C)=CC12C#N (stereo not drawn), the growth inhibition was -8.11% and the inhibition was -35% (inactive). With CNC(=S)N1N=C(c2ccccc2)CC1c1ccc(Br)cc1 (stereo not drawn) the growth inhibition was -12.5% and the inhibition was 17.7% (inactive). In the case of COc1ccc(S(=O)(=O)N2CCCC(C(=O)N3CCN(C)CC3)C2)cc1C (stereo not drawn), the growth inhibition is reported as 6.9% and the inhibition is reported as -4.21% (inactive). In the case of CCC(C(=O)NC1CCCC1)N(C(=O)c1snc(C(N)=O)c1N)c1ccc2c(c1)OCCO2 (stereo not drawn), the growth inhibition is reported as -13.6% and the inhibition is reported as 52.4% (active). With Cc1ccc(-n2c(SCC(=O)Nc3ccc4c(c3)OCO4)nnc2-c2ccccn2)cc1 the growth inhibition was -2.78% and the inhibition was -3.69% (inactive). In the case of O=C(COc1ccccc1Cl)Nn1cnnc1, the growth inhibition is reported as -7.89% and the inhibition is reported as 14.3% (inactive). For Cc1ccc(C2=CSC3=NS(=O)(=O)CCN23)cc1C, the growth inhibition was -2.38% and the inhibition was 1.24% (inactive). With O=c1/c(=C/c2ccc(CNS(=O)(=O)c3ccccc3)o2)sc2n1CCN=2 the growth inhibition was -8.62% and the inhibition was 62.4% (active). With O=P(O)(CP(=O)(c1ccccc1)c1ccccc1)c1ccccc1 the growth inhibition was 3.57% and the inhibition was -14.4% (inactive). For CN(Cc1nc2ccccc2c(=O)[nH]1)Cc1cc(=O)oc2ccc3ccccc3c12, the growth inhibition was 9.38% and the inhibition was 16.8% (inactive). In the case of O=C(CS(=O)(=O)Cc1ccccc1)Nc1cccnc1, the inhibition is reported as 11.1% (inactive). With CCOC(=O)c1cnc(SC)nc1Sc1ccc(Cl)cc1Cl the growth inhibition was 5% and the inhibition was 22.2% (inactive). In the case of CC1(C)CC(=O)C=C(NCCCNC2CCCCC2)C1, the growth inhibition is reported as 8.06% and the inhibition is reported as 53.4% (active). With Cc1nnc(SCC(=O)N2CCN(c3ccccc3)CC2)n1-c1ccccc1 the growth inhibition was -9.52% and the inhibition was 1.9% (inactive). For Cc1cc(-n2nc(C)cc2C)n2nc(C)c(-c3ccccc3)c2n1, the growth inhibition was -28.6% and the inhibition was -42.8% (inactive). For CCN(CC)CCNC(=O)CCCCCn1c(=O)[nH]c2cc(C(=O)OC)ccc2c1=O, the growth inhibition was 3.33% and the inhibition was 12.9% (inactive). In the case of CC(=O)NC(C)(C)C1CC=C(C)/C(=N\O)C1 (stereo not drawn), the growth inhibition is reported as -23.8% and the inhibition is reported as -13.5% (inactive). With Cc1nn(C(C)CC(=O)O)c(C)c1C (stereo not drawn) the inhibition was 18.6% (inactive). In the case of C/C=C/C(=O)Nc1nnc(C(C)C)s1, the inhibition is reported as 1.35% (inactive). With c1ccc(-n2ncc3c2ncn2c(C4CCCCC4)nnc32)cc1 the inhibition was 16.1% (inactive). For Cc1nc2c(c(=O)n1Cc1ccco1)c1nc3ccccc3nc1n2Cc1ccccc1, the inhibition was 16.6% (inactive). For CC1(C)CC(=O)C=C(N2CCCC2)C1, the inhibition was 30.3% (inactive). For CCOc1ccc(NC(=O)CN(C)CC(=O)Nc2cccc(Cl)c2C)cc1OCC, the growth inhibition was -23.8% and the inhibition was 30.2% (inactive). With O=C(O)CSCC(=O)Nc1cccc(C(F)(F)F)c1 the growth inhibition was 12.1% and the inhibition was 21.9% (inactive). In the case of CCOC(=O)c1sc(C)c2c1NC(C)(c1cccc3ccccc13)NC2=O (stereo not drawn), the growth inhibition is reported as 2.7% and the inhibition is reported as -8.97% (inactive). With CCC(C(=O)NCc1ccc(OC)cc1)n1nc(C)n2c(cc3occc32)c1=O (stereo not drawn) the growth inhibition was -9.52% and the inhibition was 47% (inactive). For Cc1c(Nc2nc3ccccc3nc2NS(=O)(=O)c2cccs2)c(=O)n(-c2ccccc2)n1C, the growth inhibition was 5% and the inhibition was -33.1% (inactive). For CCCNC(=O)NCc1ccc(N2CCCC2=O)cc1, the growth inhibition was 12.5% and the inhibition was 10.8% (inactive). With CCNc1nc(N)nc(Oc2ccc(OCC)nn2)n1 the growth inhibition was -12.5% and the inhibition was 31.6% (inactive). With Oc1ccc2ccc3cccc[n+]3c2c1 the growth inhibition was -4.35% and the inhibition was 53.1% (active). With CCN(CC(=O)NC1CCS(=O)(=O)C1)c1nc(-c2cccnc2)nc2ccccc12 (stereo not drawn) the growth inhibition was -30.9% and the inhibition was 20.1% (inactive). For Cc1cccc(N2C(=O)c3cccnc3C2=O)c1, the growth inhibition was -42.9% and the inhibition was 27.9% (inactive).
